Assay results from the EternaBench riboswitch data.

System: MS2 coat protein
Assay: apparent Kd, MS2 coat protein; higher = weaker binding; RNA-MaP array; FMN 200 µM where present
Procedure, shortened: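 Green signal from SNAP-549-labelled MS2 coat protein was normalised to red-channel RNA signal and to the median Fmax of control clusters. The protein was titrated from 0.7 or 1.5 nM, doubling to 3 µM, without and then with constant ligand, over designs transcribed by stalled E. coli RNA polymerase on Illumina sequencing-chip clusters, in 100 mM Tris-HCl pH 7.5, 80 mM KCl, 4 mM MgCl2, BSA, DTT, yeast tRNA and Tween-20. The apparent Kd is the median of filtered per-cluster binding-curve fits.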

[1] = designed as: OFF switch for flavin mononucleotide, no ligand
[2] = ligand present: flavin mononucleotide, designed as: OFF switch for flavin mononucleotide
[3] = designed as: ON switch for flavin mononucleotide, no ligand
[4] = ligand present: flavin mononucleotide, designed as: ON switch for flavin mononucleotide

| Sequence | apparent Kd [1] | apparent Kd [2] | apparent Kd [3] | apparent Kd [4] |
| --- | --- | --- | --- | --- |
| GUCCCACAUGAGGAUCACCCAUGUGAGGAUAUGGAUUCGCUGGCCGUAGCCAGUGGAUCCAGAAGGCGCGUGAU | 73.5 nM | 77.2 nM | – | – |
| ACAUGAUAUGUAGGAUAUCACAACUUGUGUUAUAAAAUUGUAUUUUAGGAUUGAGAAGGACAUUUACAUGAGGAUCACCCAUGU | 15.5 nM | 12.8 nM | – | – |
| AUCAGCUCGUCAGGAUAUACGUCACUGCGGCAGCAGUGUGGUAAGAUCACAUGAGGAUCACCCAUGUAGAAGGGACGAGCUGAU | 13.1 nM | 260 nM | – | – |
| CAGCACUGUCGAGAGGAUAUGCGGUGAUGGACAUGAGGAUCACCCAUGUUAGCGACAGCAUCACGGCAGAAGGCUCUGCUGCUGC | – | – | 59.4 nM | 16.9 nM |
| GGAUAUGUCGUCUACAUGAGGAUCACCCAUGUUGAUAAACAUGAGGAUAUUGAUAAGAAUUGUAUCGAGAAGGUAUGUAGGUCC | – | – | 106 nM | 89.5 nM |
| GUUUUUUGUCAUGUACAUGAGGAACAUGAGGAUCACCCAUGUAGAAGGAAUUUUUUUAAGUUUAGUUAGGAUAUACAUAUAUUA | 49 nM | 24.7 nM | – | – |
| GGAAUAUUUACAGGAUAUGUUUUGUUAAGUCGAGCAGAAGGGUGGAUGUCUUACACGGUUUGUUACAUGAGGAUCACCCAUGUC | – | – | 264 nM | 260 nM |
| CCGACGAAAGUCGAACGAUGUAGCAGAAGGACAUGAGGAUCACCCAUGUCAGCUGUAACAGCCAUGUAGGAUAUGCUACAUCGU | 4.28 nM | 5.85 nM | – | – |
| ACAUGCAUAGCGAUAUGAUCGAGAGAUCAUGUCGCUUUUAAAAGAAGGACAUGAGGAUCACCCAUGUAGGAUAUGGGAGCAUGA | – | – | 53.4 nM | 13.2 nM |
| AAAAUCUAUUGAGGAUAUCGUUCUUAAAGAGAAUGAGAAGGCAAACAAUCAUGAGGACAUGAGGAUCACCCAUGUUGUGACCAU | – | – | 19.9 nM | 10.3 nM |
| GUGCAUUACGAGAAGGCGUACUGGUGAAUAUAAAACGACAAAGGUACAUGAGGAUCACCCAUGUACGAGGAUAUCGGUUUGGCU | 9.74 nM | 29.8 nM | – | – |
| UUUGUACAUGAGGAUCACCCAUGUGAGGAUAUGCUUUAUUAUUAUUAUUAUUAUUAUUGCAGAAGGCACGUUGU | 69.7 nM | 98.2 nM | – | – |
| CGCUAAUUAAUUAUAUUAAUUGUACAGGAUAUGUAACAUGAGGAUCACCCAUGUAUUGGGUUUAAACAGAAGGGUAUAUUAGCG | 425 nM | 112 nM | – | – |
| UUGCCUCAGAACAUGAGGAUCACCCAUGUGCUGCGGGCAACGUAGGAUAUGAUGGUACGCUACCAUCAGAAGGAUGAUGGUACC | – | – | 5.51 nM | 4.99 nM |
| AAAAAAAAAAGUCAGGAUAUACAAAUUUUUACAUGAGGAUCACCCAUGUUAAGGAAAAAAAAAAAGUAGAAGGGACAAAAAAAAAA | – | – | 27.3 nM | 17.6 nM |
| CGCAAGUAUACAUGAGGAUCACCCAUGUUUGAUAGGGUUUUCAGAAGGUACAAUUAGAGAUAGAGUAAGGAUAUGAAAUUUGCG | – | – | 125 nM | 24.7 nM |
| GGUGAAGCAGGAUAUGUGCCGAUAUACAUGAGGAUCACCCAUGUCAUGUAGGAACCGCGUAUAGAAGGGCUUCACC | 39.2 nM | 67.1 nM | – | – |
| UAGUAGAUCCGAGGAUAUACAAUCCGGAAACGGUACAUGAGGAUCACCCAUGUAGAAGGCGGAUCUACAGGUACUAAAGUACCU | 5.12 nM | 7.93 nM | – | – |
| GGGUUGGGAGGAUAUCCAAUAUAUGACAUGAGGAUCACCCAUGUUUCCACUCGUACCUCCGGAGAAGGCCCUUCCC | 19.3 nM | 20 nM | – | – |
| GCGUGACGGUGCGCGAGUGGACGGAGAAGGCAGACAUGAGGAUCACCCAUGUGAGCCUGCUAUUCUGAGGAUAUCCGUUCGCAC | 32.5 nM | 150 nM | – | – |
| UGCCGUGUACAGAAGGGCGACAUGAGGAUCACCCAUGUCUCCUUGUUGGUCGUAGGAUAUGUACCGUGGCUCUCUACUGUGGGA | 5.47 nM | 6.75 nM | – | – |

| Sequence | apparent Kd [1] | apparent Kd [2] | apparent Kd [3] | apparent Kd [4] |
| --- | --- | --- | --- | --- |
| GCACUGGAUGUAGGAUAUCAGGACGAUAAGUCCUGAGAAGGACAUGAGGAUCACCCAUGUAACCUCUAACCAGUGCAUAAUAUA | 12.6 nM | 23.1 nM | – | – |
| AACAAACAUGAGGAUCACCCAUGUCAGGAUAUGCAAACAACAAACAACAAACAACAAAGCAGAAGGGACAACAA | 23.7 nM | 30.2 nM | – | – |
| UCGAACGGAAAUAAAGUAAAUAGACAUGAGGAUCACCCAUGUAAGGAUAUGCCUACUAAAAGUAGGCAGAAGGUACGCGUUCGA | 17.5 nM | 19.2 nM | – | – |
| CUGCUGGAGCUUUGCUUUAGUCGUACAUGAGGAUCACCCAUGUAGGAUAUGGUAGGCUAUGCUUACUAGAAGGAUAGAGUGGUC | 62.3 nM | 32.2 nM | – | – |
| GGAAAGUGAGGAUAUGGUAAAGUAAGUAUGUAGUAAGUAAUCCAGAAGGCACAUGAGGAUCACCCAUGUAAAUG | 28.1 nM | 35.7 nM | – | – |
| UCGUCCUCGUGCUAGGAUAUCCAUCGUAAAACAUGAGGAUCACCCAUGUAGAAAUGCGCCUACGAGGAGAAGGAGCGAUGUGGAU | – | – | 20.6 nM | 15.2 nM |
| AGAAAACAUGAGGAUCACCCAUGUCAGGAUAUCCUGCGGCAAUACACGCCGCGUUGUCGGAGAAGGGACAGGGA | 39 nM | 102 nM | – | – |
| GAGUGACAUGAGGAUCACCCAUGUGAGGAUAUCGGCCGGACCUUGUUAGCUUCCGCCGCGAGAAGGCACAUCGG | 71.8 nM | 157 nM | – | – |
| GGUGCAUAUGAGAAGGCGAUCAUGAAACAUGAUCGAGGAUAUCAUGUAAACAUGAGGAUCACCCAUGUAUGGGAAUAUUGCACC | – | – | 176 nM | 12.6 nM |
| CGCUACUACCAGAAGGACAUGAGGAUCACCCAUGUAGGAUAUGGGUUACAAGUACCAGUGUAAAGAAACUACGCUACAGUAGCG | – | – | 57.8 nM | 8.73 nM |
| AAUUAGGUCACAGGAUAUACAACAACCAAUGCUGUAGAAGGGUGUCACAUACUUAGCUGACAUGAGGAUCACCCAUGUAUCCAC | – | – | 172 nM | 68.2 nM |
| GGUACUCAAAGAGUACCAAUACGAACAUGAGGAUCACCCAUGUAGGAUAUGCUACUCAAAGAGUAGCAGAAGGACAUGUGCCCU | 60.5 nM | 608 nM | – | – |
| GUAGCAUACCGAGGAUAUUCAUAUCGUAAUCGAACAUGAGGAUCACCCAUGUGGCGAAAGCCUUGGGAGAAGGCGGAAUGCUAC | – | – | 360 nM | 25.9 nM |
| AAUAUGUUGCAGAAGGCCAUGUUGUGGUAGUACCUCAUGACAUGAGGAUCACCCAUGUUUGUGUUGGAGGAUAUGCAAUAUAUU | 37.7 nM | 201 nM | – | – |
| GUGAAGAUAGCAGGAUAUAUAUUUCCUACAUGAGGAUCACCCAUGUAGGUGAUCAGCCGAGUAAAGUAGAAGGGCUAUCUUUAC | – | – | 16.1 nM | 10.7 nM |
| CUUAGACAUGAGGAUCACCCAUGUGAGGAUAUGAUGCGAUCGUGCUGACAUGAUCGCAUCAGAAGGCACAUAUG | 145 nM | 322 nM | – | – |
| AAGUAGAUCCGAGGAUAUACAUUGCGGAAACGCAACAUGAGGAUCACCCAUGUAGAAGGCGGAUCUACAGGUACUAAAGUACCA | 10 nM | 17 nM | – | – |
| AAAUUAAGGAGAGGAUAUUGACAUGAGGAUCACCCAUGUAUUUGGGAGUGUUUACUGAAUUCUUACGAGAAGGCUUACGAAAUU | 308 nM | 234 nM | – | – |
| AAAUUUUGUCAAGGAUAUGUAUAAUUGAGUUGAAAACAUGAGGAUCACCCAUGUAUAUGGUGGGAACAGAAGGUGAAUAAGUAA | 195 nM | 151 nM | – | – |
| AACAGUACAGGAUAUACAUGAGGAUCACCCAUGUGAUAUUUAAGUGGCGUACCACAAAGUAGAAGGGUACUGGA | 21.9 nM | 85.6 nM | – | – |
